Experimental data: ChEMBL document CHEMBL1142429, “Identification of ACE pharmacophore in the phosphonopeptide metabolite K-26” (Bioorg Med Chem Lett, 2008)

Test: Inhibition of ACE
Summary of the method: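 Enzyme source: rabbit lung acetone powder, extracted by soaking in 100 mM borate buffer, then ultracentrifuged. Extract preincubated 5 min with a range of inhibitor concentrations. Reaction started with a 1 mM solution of chromogenic substrate FAPGG. Initial hydrolysis rate followed continuously as absorbance change at 340 nm over time. IC50 from triplicate measurements fitted to a sigmoidal dose-response curve. Captopril run in parallel as benchmark.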

IC50 [µM] | Compound
0.0077 | C[C@H](CS)C(=O)N1CCC[C@H]1C(=O)O [CAPTOPRIL]
236 | CC[C@@H](C)[C@H](N)C(=O)N[C@@H](Cc1ccc(O)cc1)C(=O)N[C@@H](Cc1ccc(O)cc1)C(=O)O
54.6 | CC[C@@H](C)[C@H](N)C(=O)N[C@@H](Cc1ccc(O)cc1)C(=O)N[C@H](Cc1ccc(O)cc1)P(=O)(O)O
0.234 | CC[C@@H](C)[C@H](N)C(=O)N[C@@H](Cc1ccc(O)cc1)C(=O)N[C@@H](Cc1ccc(O)cc1)P(=O)(O)O
> 1000 | CC[C@@H](C)[C@H](N)C(=O)N[C@@H](Cc1ccc(O)cc1)C(=O)N[C@H](Cc1ccc(O)cc1)C(=O)O

Further lines, the compound ahead of its results:

Compound | IC50 [µM]
CC[C@@H](C)[C@H](NC(C)=O)C(=O)N[C@@H](Cc1ccc(O)cc1)C(=O)N[C@@H](Cc1ccc(O)cc1)P(=O)(O)O | 0.0144
CC[C@@H](C)[C@H](NC(C)=O)C(=O)N[C@@H](Cc1ccc(O)cc1)C(=O)N[C@H](Cc1ccc(O)cc1)P(=O)(O)O | 0.139
CC[C@@H](C)[C@H](NC(C)=O)C(=O)N[C@@H](Cc1ccc(O)cc1)C(=O)N[C@H](Cc1ccc(O)cc1)C(=O)O | 2000
CCOP(=O)(OCC)[C@H](Cc1ccc(O)cc1)NC(=O)[C@H](Cc1ccc(O)cc1)NC(=O)[C@@H](NC(C)=O)[C@H](C)CC | 383
CC[C@@H](C)[C@H](NC(C)=O)C(=O)N[C@@H](Cc1ccc(O)cc1)C(=O)N[C@@H](Cc1ccc(O)cc1)C(=O)O | 21
